What all share (format): functional
The test system of assay [1] is Staphylococcus aureus. Briefly: Antibacterial activity against Staphylococcus aureus CGMCC 1.8721 measured after 12 to 14 hrs. Summed up: (§1)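 Twofold (double) dilution method for in vitro antibacterial activity, with fosfomycin sodium, ciprofloxacin and propineb as positive controls.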
A further assay relates to Bacillus cereus. Nature of the assay: Antibacterial activity against Bacillus cereus CGMCC 1.1846 measured after 12 to 14 hrs. The procedure, abridged: as §1
The subject of the next assay is Ralstonia solanacearum. Nature of the assay: Antibacterial activity against Ralstonia solanacearum CGMCC 1.12711 measured after 12 to 14 hrs. Summed up:
(§2)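 In vitro double dilution method, run alongside fosfomycin sodium, ciprofloxacin and propineb as positive controls.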

The subject of assay [2] is Staphylococcus aureus. Briefly: Antibacterial activity against methicillin-resistant Staphylococcus aureus ATCC 43300 measured after 12 to 14 hrs. Summed up:
as §2

In brackets after ≈: the same amount, converted by molar mass.

A word on the MIC: it is the least concentration at which growth counts as inhibited. Read a high MIC as weaker potency. Turning to `OCc1cc2c3ccccc3n(Cc3ccccc3C(F)(F)F)c2c(-c2c[nH]c3ccccc23)n1`, the MIC amounted to 50 µM (≈ 23.6 µg/mL) with Staphylococcus aureus [1], 50 µM (≈ 23.6 µg/mL) against Bacillus cereus, 50 µM (≈ 23.6 µg/mL) against Ralstonia solanacearum and 100 µM (≈ 47.1 µg/mL) against Staphylococcus aureus [2].

Regarding `COC(=O)c1cc2c3ccccc3n(Cc3cccc(C)c3)c2c(-c2cn(C(C)=O)c3ccccc23)n1`, the minimum inhibitory concentration (MIC) against Staphylococcus aureus [1], against Bacillus cereus, against Ralstonia solanacearum and with Staphylococcus aureus [2] was > 100 µM throughout.

`COC(=O)c1cc2c3ccccc3n(Cc3ccccc3C)c2c(-c2cn(C(C)=O)c3ccccc23)n1`: the MIC in the assay with Staphylococcus aureus [1] was > 100 µM; in the assay with Bacillus cereus it was 100 µM (≈ 48.8 µg/mL); against Ralstonia solanacearum, > 100 µM; against Staphylococcus aureus [2], > 100 µM.

For the compound `OCc1cc2c3ccccc3n(Cc3ccccc3)c2c(-c2c[nH]c3ccccc23)n1`, the MIC against Staphylococcus aureus [1] worked out at 12.5 µM (≈ 5.04 µg/mL); in the assay with Bacillus cereus it was 12.5 µM (≈ 5.04 µg/mL); against Ralstonia solanacearum, 12.5 µM (≈ 5.04 µg/mL); in the assay with Staphylococcus aureus [2], 100 µM (≈ 40.3 µg/mL).

On to `OCc1cc2c3ccccc3n(Cc3cccc(Cl)c3)c2c(-c2c[nH]c3ccccc23)n1`, for which the minimum inhibitory concentration (MIC) in the assay on Staphylococcus aureus [1] was 25 µM (≈ 10.9 µg/mL); in the assay with Bacillus cereus it was 25 µM (≈ 10.9 µg/mL); against Ralstonia solanacearum, 50 µM (≈ 21.9 µg/mL); with Staphylococcus aureus [2] it was > 100 µM.

As to `COC(=O)c1cc2c3ccccc3n(Cc3ccccc3Br)c2c(-c2cn(C(C)=O)c3ccccc23)n1`, the MIC with Staphylococcus aureus [1], with Bacillus cereus, with Ralstonia solanacearum and against Staphylococcus aureus [2] was > 100 µM in each case.

Consider `Cc1ccc(Cn2c3ccccc3c3cc(CO)nc(-c4c[nH]c5ccccc45)c32)cc1`, for which the MIC came out at 25 µM (≈ 10.4 µg/mL) in the assay with Staphylococcus aureus [1], 25 µM (≈ 10.4 µg/mL) in the assay with Bacillus cereus, 12.5 µM (≈ 5.22 µg/mL) with Ralstonia solanacearum and 25 µM (≈ 10.4 µg/mL) against Staphylococcus aureus [2].

As for `COC(=O)c1cc2c3ccccc3n(Cc3ccccc3F)c2c(-c2cn(C(C)=O)c3ccccc23)n1`, the MIC in the assay on Staphylococcus aureus [1], in the assay with Bacillus cereus, in the assay on Ralstonia solanacearum and with Staphylococcus aureus [2] was > 100 µM in each case.

Regarding `COC(=O)c1cc2c([nH]c3ccccc32)c(-c2cn(C(C)=O)c3ccccc23)n1`, the MIC against Staphylococcus aureus [1], with Bacillus cereus, against Ralstonia solanacearum and against Staphylococcus aureus [2] was > 100 µM in each case.

Turning to `OCc1cc2c3ccccc3n(Cc3cccc(Br)c3)c2c(-c2c[nH]c3ccccc23)n1`, the MIC against Staphylococcus aureus [1] is 25 µM (≈ 12.1 µg/mL); in the assay with Bacillus cereus, 25 µM (≈ 12.1 µg/mL); in the assay with Ralstonia solanacearum, 25 µM (≈ 12.1 µg/mL); against Staphylococcus aureus [2], > 100 µM.

Turning to `COC(=O)c1cc2c3ccccc3n(Cc3ccc(F)cc3)c2c(-c2cn(C(C)=O)c3ccccc23)n1`, the MIC in the assay on Staphylococcus aureus [1], against Bacillus cereus, in the assay with Ralstonia solanacearum and with Staphylococcus aureus [2] was > 100 µM each time.

On to `OCc1cc2c3ccccc3n(Cc3ccccc3Cl)c2c(-c2c[nH]c3ccccc23)n1`, for which the MIC in the assay on Staphylococcus aureus [1] is 25 µM (≈ 10.9 µg/mL); with Bacillus cereus, 50 µM (≈ 21.9 µg/mL); against Ralstonia solanacearum it was 25 µM (≈ 10.9 µg/mL); with Staphylococcus aureus [2], > 100 µM.

Regarding `COC(=O)c1cc2c3ccccc3n(Cc3ccc(Br)cc3)c2c(-c2cn(C(C)=O)c3ccccc23)n1`, the MIC against Staphylococcus aureus [1], in the assay on Bacillus cereus, in the assay on Ralstonia solanacearum and in the assay on Staphylococcus aureus [2] was > 100 µM each time.

Take `COC(=O)c1cc2c3ccccc3n(Cc3ccccc3C(F)(F)F)c2c(-c2cn(C(C)=O)c3ccccc23)n1`: the MIC against Staphylococcus aureus [1], against Bacillus cereus, in the assay on Ralstonia solanacearum and in the assay on Staphylococcus aureus [2] was > 100 µM in each case.

Consider `C[C@@H]1O[C@@H]1P(=O)(O)O` [PHOSPHOMYCIN DISODIUM], for which the MIC was 100 µM against Staphylococcus aureus [1], 25 µM in the assay on Bacillus cereus, 50 µM against Ralstonia solanacearum and 50 µM against Staphylococcus aureus [2].

Regarding `OCc1cc2c3ccccc3n(Cc3ccccc3Br)c2c(-c2c[nH]c3ccccc23)n1`, the MIC is 12.5 µM (≈ 6.03 µg/mL) against Staphylococcus aureus [1], 25 µM (≈ 12.1 µg/mL) with Bacillus cereus, 50 µM (≈ 24.1 µg/mL) in the assay with Ralstonia solanacearum and > 100 µM with Staphylococcus aureus [2].

Consider `COC(=O)c1cc2c3ccccc3n(Cc3ccccc3Cl)c2c(-c2cn(C(C)=O)c3ccccc23)n1`, for which the MIC is 100 µM (≈ 50.8 µg/mL) with Staphylococcus aureus [1], > 100 µM with Bacillus cereus, > 100 µM in the assay with Ralstonia solanacearum and > 100 µM in the assay on Staphylococcus aureus [2].

Take `O=C(O)c1cn(C2CC2)c2cc(N3CCNCC3)c(F)cc2c1=O` [CIPROFLOXACIN]: the MIC came to 3.12 µM (≈ 1.04 µg/mL) in the assay with Staphylococcus aureus [1], 6.25 µM (≈ 2.07 µg/mL) with Bacillus cereus, 3.12 µM (≈ 1.04 µg/mL) in the assay on Ralstonia solanacearum and 12.5 µM (≈ 4.14 µg/mL) against Staphylococcus aureus [2].

On to `OCc1cc2c3ccccc3n(Cc3ccccc3F)c2c(-c2c[nH]c3ccccc23)n1`, for which the MIC with Staphylococcus aureus [1] was 25 µM (≈ 10.5 µg/mL); in the assay on Bacillus cereus it was 50 µM (≈ 21.1 µg/mL); against Ralstonia solanacearum it was 25 µM (≈ 10.5 µg/mL); against Staphylococcus aureus [2] it was > 100 µM.

In the case of `COC(=O)c1cc2c3ccccc3n(Cc3ccccc3)c2c(-c2cn(C(C)=O)c3ccccc23)n1`, the MIC in the assay with Staphylococcus aureus [1], in the assay on Bacillus cereus, against Ralstonia solanacearum and with Staphylococcus aureus [2] was > 100 µM throughout.

`COC(=O)c1cc2c3ccccc3n(Cc3cccc(Cl)c3)c2c(-c2cn(C(C)=O)c3ccccc23)n1`: the MIC in the assay with Staphylococcus aureus [1], in the assay with Bacillus cereus, with Ralstonia solanacearum and with Staphylococcus aureus [2] was > 100 µM each time.

With `COC(=O)c1cc2c3ccccc3n(Cc3cccc(C(F)(F)F)c3)c2c(-c2cn(C(C)=O)c3ccccc23)n1`, the MIC with Staphylococcus aureus [1], with Bacillus cereus, against Ralstonia solanacearum and against Staphylococcus aureus [2] was > 100 µM throughout.

For the compound `OCc1cc2c3ccccc3n(Cc3cccc(F)c3)c2c(-c2c[nH]c3ccccc23)n1`, the MIC against Staphylococcus aureus [1] was 25 µM (≈ 10.5 µg/mL); in the assay on Bacillus cereus, 50 µM (≈ 21.1 µg/mL); against Ralstonia solanacearum it was 50 µM (≈ 21.1 µg/mL); against Staphylococcus aureus [2], > 100 µM.

As to `COC(=O)c1cc2c3ccccc3n(Cc3ccc(Cl)cc3)c2c(-c2cn(C(C)=O)c3ccccc23)n1`, the MIC with Staphylococcus aureus [1], against Bacillus cereus, against Ralstonia solanacearum and in the assay on Staphylococcus aureus [2] was > 100 µM throughout.

Turning to `COC(=O)c1cc2c3ccccc3n(Cc3cccc(F)c3)c2c(-c2cn(C(C)=O)c3ccccc23)n1`, the MIC against Staphylococcus aureus [1], in the assay with Bacillus cereus, against Ralstonia solanacearum and in the assay with Staphylococcus aureus [2] was > 100 µM in each case.

Regarding `COC(=O)c1cc2c3ccccc3n(Cc3cccc(Br)c3)c2c(-c2cn(C(C)=O)c3ccccc23)n1`, the MIC in the assay on Staphylococcus aureus [1], in the assay on Bacillus cereus, in the assay with Ralstonia solanacearum and against Staphylococcus aureus [2] was > 100 µM throughout.

For the compound `OCc1cc2c3ccccc3n(Cc3ccc(C(F)(F)F)cc3)c2c(-c2c[nH]c3ccccc23)n1`, the minimum inhibitory concentration (MIC) in the assay with Staphylococcus aureus [1], in the assay with Bacillus cereus, with Ralstonia solanacearum and in the assay on Staphylococcus aureus [2] was 25 µM (≈ 11.8 µg/mL) each time.

Regarding `COC(=O)c1cc2c3ccccc3n(Cc3ccc(C)cc3)c2c(-c2cn(C(C)=O)c3ccccc23)n1`, the MIC against Staphylococcus aureus [1], against Bacillus cereus, against Ralstonia solanacearum and against Staphylococcus aureus [2] was > 100 µM each time.

As to `Cc1ccccc1Cn1c2ccccc2c2cc(CO)nc(-c3c[nH]c4ccccc34)c21`, the MIC against Staphylococcus aureus [1] was 25 µM (≈ 10.4 µg/mL); in the assay on Bacillus cereus, 50 µM (≈ 20.9 µg/mL); in the assay on Ralstonia solanacearum, 12.5 µM (≈ 5.22 µg/mL); with Staphylococcus aureus [2], > 100 µM.

On to `OCc1cc2c3ccccc3n(Cc3ccc(Cl)cc3)c2c(-c2c[nH]c3ccccc23)n1`, for which the MIC was found to be 25 µM (≈ 10.9 µg/mL) in the assay with Staphylococcus aureus [1], 12.5 µM (≈ 5.47 µg/mL) against Bacillus cereus, 12.5 µM (≈ 5.47 µg/mL) with Ralstonia solanacearum and 50 µM (≈ 21.9 µg/mL) against Staphylococcus aureus [2].

Values taken from ChEMBL document CHEMBL4270603, “Computer-aided drug discovery: Novel 3,9-disubstituted eudistomin U derivatives as potent antibacterial agents” (Eur J Med Chem, 2018).
